RGS4 act = potentiators or activators of RGS4. HEK293 M3R/inducible RGS4, carbachol calcium flux Fluo4; stronger effect = lower value. B-score at 10 µM. hit rate 0.92% among 310,000. AID 463111;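 active means B-score of the integrated calcium signal more than 4 SD below the library mean, with starting fluorescence not abnormally high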;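 further: negative B-score means reduced calcium response which marks RGS4 activation or potentiation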
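Material: Inducible-RGS4 HEK293 cells carrying M3 receptor; also added: carbachol at ECmax as muscarinic agonist stimulus; incubation: compound preincubation 20 min at room temperature before agonist; signal: Fluo4-AM (2 µM) calcium-flux fluorescence, kinetic read; measure: integrated calcium ratio converted to B score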
RGS4 block = human RGS4 inhibition; P49798; HEK293 M3R/RGS4 inducible, Fluo-4 calcium flux; stronger effect = higher value; triggered by carbachol at its EC20; B-score at 10 µM; hit rate 0.45% among 310,000; AID 463165;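 active means B-score, a plate-corrected calcium signal, over three deviations above library mean, with baseline fluorescence within five deviations of library mean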;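 further: RGS4 expression induced by doxycycline in cells with stable M3 receptor; B-score is computed from the integrated fluorescence ratio over baseline after carbachol; higher B-score means a larger calcium signal and so more RGS4 inhibition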
Target sequence (P49798 whole entry, looked up): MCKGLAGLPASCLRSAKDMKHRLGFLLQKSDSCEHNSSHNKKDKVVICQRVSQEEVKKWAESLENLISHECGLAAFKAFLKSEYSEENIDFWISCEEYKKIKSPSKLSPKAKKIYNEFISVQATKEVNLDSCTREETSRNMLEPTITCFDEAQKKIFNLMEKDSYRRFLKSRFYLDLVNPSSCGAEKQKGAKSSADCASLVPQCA
MrgX1 allo act = human MrgX1 positive allosteric modulation, primary screen | Q96LB2 | MrgX1-HEK293, Fluo-4 calcium flux, FDSS; stronger effect = higher value | B-score at 10 µM | hit rate 0.63% among 310,000 | AID 588675;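 active means plate-corrected calcium response at least 3 library SD above typical, normal starting fluorescence, not activating the receptor alone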;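 further: compound read alongside a low EC10 to EC30 dose of BAM8-22 agonist; peak minus trough fluorescence over baseline measured at the second addition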
Target sequence (Q96LB2 whole entry, looked up): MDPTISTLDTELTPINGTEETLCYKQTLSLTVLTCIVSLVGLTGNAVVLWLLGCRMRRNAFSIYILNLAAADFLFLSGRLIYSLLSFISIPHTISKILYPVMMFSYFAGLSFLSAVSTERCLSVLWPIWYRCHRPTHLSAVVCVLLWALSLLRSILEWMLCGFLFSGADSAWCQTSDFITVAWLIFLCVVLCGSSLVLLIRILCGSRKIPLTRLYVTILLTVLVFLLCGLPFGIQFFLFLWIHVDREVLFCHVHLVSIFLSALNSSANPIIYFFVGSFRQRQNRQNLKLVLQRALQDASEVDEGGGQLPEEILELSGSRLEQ
MrgX1 ag = agonists of human MrgX1 receptor; MrgX1-HEK293 cells, Fluo-4 calcium fluorescence, agonist mode; stronger effect = higher value; B-score at 10 µM; hit rate 0.44% among 310,000;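 active means calcium response B-score plate-corrected fluorescence ratio at least 3 library SD, with starting fluorescence B-score inside 5 SD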
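times = overnight plating, then 30 min 37 °C plus 30 min room-temperature dye loading | assay system = stable human MrgX1 HEK293 cell line | input = fifteen thousand cells per well | signal = kinetic calcium dye fluorescence, Fluo-4 NW | dosing = compound delivered in addition one of three | read-out = B-scored fluorescence response ratio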
MrgX1 antagonist = human MrgX1 receptor antagonism, primary screen. MRGX1-HEK293 calcium flux, Fluo-4, BAM8-22 antagonism; stronger effect = lower value. B-score at 10 µM. hit rate 1.3% among 310,000. AID 588676;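 active means calcium-response B-score plate-corrected more than 3 library SD below zero, starting fluorescence within 5 deviations, no agonist response on first addition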;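 further: peak minus trough fluorescence over baseline after final BAM8-22 challenge near maximal dose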
MrgX1 antag conf = reconfirmed antagonist of human MrgX1 receptor signaling | remaining BAM8-22 calcium response % of control (stronger effect = lower value), % at 10 µM | MrgX1-HEK293, BAM8-22 calcium flux, Fluo-4; stronger effect = lower value | shares compounds with MrgX1 antagonist | hit rate 19% among 2,300 | AID 602420;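 active means remaining agonist calcium response no higher than 100% minus 3 SD of agonist-only control wells, with starting fluorescence near control levels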;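 further: agonist BAM8-22 given at a near maximal EC90 to ECmax level; peak minus minimum fluorescence divided by baseline after agonist addition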
HEK293 Ca flux = activity in parental HEK293 cells lacking MrgX1; Fluo-4 calcium fluorescence, FDSS; hit rate 2% among 4,000; shares compounds with MrgX1 antagonist; fluorescence ratio F(max-min)/F0 at 10 µM;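 active means duplicate-averaged calcium fluorescence ratio at least three times the standard deviation of buffer wells, a nonspecific response in parental cells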
HEK293 Ca counter = activity in parental HEK293 cells without MrgX1. AID 624114. fluorescence ratio F(max-min)/F0 at 10 µM. hit rate 0.4% among 4,000. parental HEK293 calcium flux, Fluo-4 fluorescence ratio; stronger effect = higher value. shares compounds with MrgX1 antagonist;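 active means calcium fluorescence ratio, averaged over duplicates, at least 3 SD of the buffer-well ratio, meaning a nonspecific response in receptor-free cells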;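 further: untransfected parental HEK293 lacking MrgX1 used as counterscreen for MrgX1 allosteric activators; fluorescence change taken during the second addition on a kinetic imager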
HEK293 Ca cntr2 = activity in parental HEK293 cells lacking MrgX1 receptor. hit rate 8.7% among 4,000. shares compounds with MrgX1 antagonist. Fluo-4 calcium fluorescence (FDSS); stronger effect = higher value. AID 624115. fluorescence ratio F(max-min)/F0 at 10 µM;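 active means calcium fluorescence ratio at least three times the spread of buffer wells, meaning a non-specific response in parental cells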
* = called active by the depositor; i = inactive; x = no result given. Compounds with a hit are over-represented: about 3.5% of the library has one in this group of screens.

SMILES | RGS4 act | RGS4 block | MrgX1 allo act | MrgX1 ag | MrgX1 antagonist | MrgX1 antag conf | HEK293 Ca flux | HEK293 Ca counter | HEK293 Ca cntr2
Cc1cccc(CN2CCN(C(=S)Nc3ccccc3)CC2)c1 | i | i | i | i | -5* | i | i | i | i
Cc1ccccc1CSCCNS(C)(=O)=O | i | i | i | i | -5.3* | i | i | i | i
CC1(C)CC(=O)C2=C(C1)N(c1ccc(F)cc1)C(=O)CC2c1ccsc1 (stereo not drawn) | i | i | i | i | -5.1* | i | i | i | i
CC(OC(=O)c1ccc2c(c1)S(=O)(=O)c1ccccc1C2=O)C(N)=O (stereo not drawn) | i | i | i | i | i | x | x | x | x
CCOc1ccc(-n2c(SCC(=O)Nc3cc(C)on3)nc3c(c2=O)SCC3)cc1 | i | i | i | i | i | x | x | x | x
CC(C)(C)OC(=O)CC1(C#N)c2ccccc2C(Br)=CN1C(=O)c1ccccc1 (stereo not drawn) | i | i | i | i | i | x | x | x | x
Cc1cc(S(=O)(=O)Nc2ccc(C(=O)N3CCN(c4ccccc4O)CC3)cc2)ccc1F | i | i | i | i | -4.7* | 82%* | i | i | i
Cc1nn(C)c(C)c1CN(Cc1nc(CCC(C)C)no1)C(C)C | i | i | i | i | -4.6* | i | i | i | i
O=C(CSc1nnc(-c2ccncc2)o1)NC1C2CC3CC(C2)CC1C3 (stereo not drawn) | i | i | i | i | i | x | x | x | x
O=C(COc1cccc2ccccc12)Nc1cc(Cl)ccc1C(=O)O | i | i | i | i | -7.6* | 62%* | i | i | i
O=[N+]([O-])c1ccccc1N/N=C/c1c[nH]c2ccccc12 | i | i | i | i | i | x | x | x | x
C=CCOc1ccc(C2C(C(=O)c3ccco3)=C(O)C(=O)N2c2nnc(C)s2)cc1 (stereo not drawn) | i | i | i | i | -5* | i | i | i | i
O=C(c1ccco1)N(CC1CCCO1)c1nc(-c2ccccc2)cs1 (stereo not drawn) | i | i | i | i | i | x | x | x | x
Cc1oc(CC(C)C)c(CN)c1C(=O)O | i | i | i | i | -4.6* | i | i | i | i
Cc1ccc(NC(=O)CC2=NC(=O)C(CC(=O)Nc3ccccc3F)S2)cc1 (stereo not drawn) | i | i | i | i | -4.9* | i | i | i | i
CCOC(=O)c1sc(NC(=O)Nc2cccc(Cl)c2)cc1C | i | i | i | i | -6.1* | 57%* | i | i | i
CCCCCCCCOC(=O)C[N+](C)(C)C/C=C(/C)Cl | i | i | i | i | i | x | x | x | x
Cc1ccc(-n2c(=O)cc(N3CCCCCC3)[nH]c2=O)cc1 | i | i | i | i | -7.7* | i | i | i | i
O=C(Nc1ccc(F)c(Cl)c1)C1CC2CCC1C2 (stereo not drawn) | i | i | i | i | i | x | x | x | x
COc1cc(NC(=O)C2CSC3(C)CCC(=O)N23)c(OC)cc1Cl (stereo not drawn) | i | i | i | i | -7.8* | 83%* | i | i | i
COCCN(CCOC)S(=O)(=O)c1ccc(C(=O)Nc2ccc([N+](=O)[O-])cc2OC)cc1 | i | i | i | i | i | x | x | x | x
CC(/C=N\NC(=O)Cn1c(C)nc2ccccc21)=C\c1ccccc1 | i | i | i | i | -11* | i | i | i | i
CC(c1ccccc1)C(CC(=O)O)C(=O)Nc1ccc(Cl)c(Cl)c1 (stereo not drawn) | i | i | i | i | i | x | x | x | x
COC(=O)/C(=C\Nc1ccccc1N)c1ncc(C(F)(F)F)cc1Cl | i | i | i | i | -4.5* | i | i | i | i
CC(Cc1cccs1)NC(=S)Nc1ccc(Cl)c(Cl)c1 (stereo not drawn) | i | i | i | i | -6.8* | i | i | i | i
SMILES | RGS4 act | RGS4 block | MrgX1 allo act | MrgX1 ag | MrgX1 antagonist | MrgX1 antag conf | HEK293 Ca flux | HEK293 Ca counter | HEK293 Ca cntr2
COc1ccc(OCc2nc3ccc(S(=O)(=O)Nc4ccccc4Cl)cc3[nH]2)cc1 | i | i | i | i | -6.1* | i | i | i | i
O=c1[nH]c(Cc2ccccn2)nc2scc(-c3ccccc3Cl)c12 | i | i | i | i | i | x | x | x | x
Cc1ccccc1Nc1ncnc2c1cnn2C | i | i | i | i | i | x | x | x | x
Cn1nccc1C(=O)N(CCN1CCCCC1)CC1CCCN(C2CCCC2)C1 (stereo not drawn) | i | i | i | i | i | x | x | x | x
OCc1ccnc2oc3ccccc3c12 | i | i | i | i | i | x | x | x | x
COc1ccc2c(c1OC)C(=O)OC2Nc1ccccc1S(=O)(=O)C(F)F (stereo not drawn) | i | i | i | i | -4.7* | i | i | i | i
COC(=O)c1sc(-c2ccc(C(C)(C)C)cc2)cc1NC(=O)COCC(=O)O | i | i | i | i | -4.7* | 68%* | i | i | 60*
COc1cccc(NC(=O)CN(C)C(=O)c2cccnc2Sc2ccc(C)c(C)c2)c1 | i | i | i | i | -7.2* | i | i | i | i
CCCCn1c(N)c(N(Cc2ccccc2OC)C(=O)CSCC(=O)Nc2cccc(C)c2)c(=O)[nH]c1=O | i | i | i | i | i | x | x | x | x
Cc1ccccc1NC(=O)Cc1nc(COC(=O)C(C)C)cs1 | i | i | i | i | i | x | x | x | x
O=C(NC1CCCC1)C(c1ccc(Cl)cc1)N1CCc2ccccc21 (stereo not drawn) | i | i | i | i | -4.8* | i | i | i | i
CCn1c(=O)n(CC)c2cc(S(=O)(=O)N3CCC(c4ccccc4)CC3)ccc21 | i | i | i | i | -7.1* | i | i | i | i
CC(=O)N1CCN(C2=Nc3cccc4cccc2c34)CC1 | i | i | i | i | i | x | x | x | x
Cc1ccc2nc(-c3ccc(N4C(=N)SC5CS(=O)(=O)CC54)cc3)sc2c1 (stereo not drawn) | i | i | i | i | -7.3* | 85%* | i | i | i
O=C(NCCCN1CCCC1)c1ccc2c(c1)N(Cc1cccc(Cl)c1)C(=O)c1ccccc1S2=O (stereo not drawn) | i | i | i | i | i | x | x | x | x
Cc1cccc(N(C(=O)c2csnn2)C(C(=O)NCc2ccccc2)c2cccs2)c1 (stereo not drawn) | i | i | i | i | i | x | x | x | x
CCOC(=O)C1CCCN(C(=O)c2cccc([N+](=O)[O-])c2C)C1 (stereo not drawn) | i | i | i | i | i | x | x | x | x

High-throughput results deposited in PubChem by Johns Hopkins Ion Channel Center.
